Experimental data reported in ChEMBL document CHEMBL4513216, “Probing the Open Global Health Chemical Diversity Library for Multistage-Active Starting Points for Next-Generation Antimalarials” (ACS Infect Dis, 2020).

Assay: Toxicity liver stage against HepG2, at 10uM
Assay type: cell-based
Parameters: test concentration 10 uM, cell line HepG2-A16-CD81EGFP
Conditions: human, HepG2-A16-CD81EGFP cells; read-out: INHIBITION
Summary of the method: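 Uninfected HepG2-A16-CD81EGFP cells, 3 × 10^3 per well, 1536-well, plated on prespotted compound at 10 μM final, parasite-free screening media added to match infected plates; puromycin 10 μM positive, DMSO 0.5% negative; run in parallel with 48 h PbLuc assay at 37 °C, 5% CO2; viability by CellTiter-Glo luminescence, normalized to controls.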
Work on `CN1CCN(CC2(O)CCCN(S(=O)(=O)c3cn[nH]c3)CC2)CC1` (stereo not given) yielded a cytotoxicity at 10 µM of 2.25%. For `Cc1cc(NCc2cn(C)nc2-c2cccnc2)n(C)n1`, the cytotoxicity at 10 µM was 12%. In the case of `CCCN(Cc1ccc(OC)nc1)Cc1ccccc1OC`, the cytotoxicity at 10 µM is reported as -5.85%. With `Cc1nc(C)c(C(=O)NCCNC(=O)Cc2ccc(F)cc2)s1` the cytotoxicity at 10 µM was -5.68%. `Cn1ccnc1CN1CCC2(CC1)CN(CC1CC1)C(=O)CO2` showed a cytotoxicity at 10 µM of 1.7%. `N[C@@H](Cc1ccccc1)c1nnc(S(=O)(=O)Cc2ccc(Cl)cc2)o1` showed a cytotoxicity at 10 µM of 14.2%. Compound `Cc1cc(C)n2c(CCCNS(=O)(=O)c3cccs3)nnc2n1` has a cytotoxicity at 10 µM of 1.57%. In the case of `CCc1nnc2n1CCN(Cc1csc(-c3ccccc3F)n1)C2`, the cytotoxicity at 10 µM is reported as -4.49%. `Cn1cc(C(NCc2ccc(F)cc2)c2cccc(F)c2)cn1` (stereo not given) showed a cytotoxicity at 10 µM of 0.137%. With `N#Cc1cccc(N2CCC3(CC2)Nc2ccccc2NC3=O)n1` the cytotoxicity at 10 µM was 5.57%. Work on `Cc1cccc(CN2CCN(C(=O)N(C)C)[C@@H]3CS(=O)(=O)C[C@@H]32)n1` yielded a cytotoxicity at 10 µM of 0.00559%. In the case of `COCCC1(C(=O)O)CCCN(Cc2ccccc2OCCO)C1` (stereo not given), the cytotoxicity at 10 µM is reported as -40.9%. Work on `CN(C)C(=O)COCC1CN(CC2CCOCC2)Cc2ncn(C)c21` (stereo not given) yielded a cytotoxicity at 10 µM of 1.03%. `O=C(c1ccc(-n2ccnc2)nc1)N1CCN2CCCCC2C1` (stereo not given) showed a cytotoxicity at 10 µM of -5.95%. With `Cc1nc(O)c2nnn(C[C@H]3CCCN3C(=O)c3cccc(F)c3)c2n1` the cytotoxicity at 10 µM was -0.00161%. For `CC1CCCN(C(=O)NCC(F)F)C1` (stereo not given), the cytotoxicity at 10 µM was 13.6%. In the case of `COc1cc(C)nc(N2CCN(C(=O)c3cc(C)no3)CC2)n1`, the cytotoxicity at 10 µM is reported as -30.4%. `O=C(NCC1CC1)c1ccc(NC(=O)c2ccco2)cc1` gave a cytotoxicity at 10 µM of 7.91%. `COc1ccc(S(=O)(=O)N2CCOC(Cn3ccnc3)C2)cc1` (stereo not given) gave a cytotoxicity at 10 µM of 7.25%. For `CC(NC(=O)NCc1cccc(CN2CCCC2)c1)c1nccs1` (stereo not given), the cytotoxicity at 10 µM was -7.43%. Compound `CN(Cc1ccccc1NCc1cscn1)C(=O)c1cccs1` has a cytotoxicity at 10 µM of 0.503%. `CCc1noc(C(C)N2CCN(Cc3noc(C)n3)CC2)n1` (stereo not given) gave a cytotoxicity at 10 µM of -4.48%. `CCC(O)C1CCN(C(=O)Nc2nc(-c3ccccc3)ns2)CC1` (stereo not given) gave a cytotoxicity at 10 µM of -130%. Compound `COc1c(CNCc2ccnc(N3CCOCC3)c2)c(C)nn1C` has a cytotoxicity at 10 µM of -1.82%. Work on `CC(C)(C)C(=O)c1ccsc1NC(=O)CCNC(=O)c1ccco1` yielded a cytotoxicity at 10 µM of -52.7%. Work on `CN1CCCc2cc(CNC(=O)c3ccncc3)ccc21` yielded a cytotoxicity at 10 µM of 7.03%. For `Cc1ncc(CN(C)CCO)c2cc(C(=O)c3ccc(Br)cc3)oc12`, the cytotoxicity at 10 µM was -0.227%. Compound `CCOCc1nc(N2CCOCC2)sc1C(=O)NCCCc1ccco1` has a cytotoxicity at 10 µM of -87.3%. Work on `CN(C)c1ccc(CNCc2cnc(N3CCOCC3)nc2)cn1` yielded a cytotoxicity at 10 µM of 9.44%. `CC(=O)N[C@H]1CCN(C(=O)c2cc(Cn3cnc4ccccc43)[nH]n2)C1` gave a cytotoxicity at 10 µM of -1.91%. For `CN(Cc1nnc2n1CCC2)C(=O)c1ccc(=O)n(C)n1`, the cytotoxicity at 10 µM was -8.16%. For `O=C(CN1CCOCS1(=O)=O)NCCc1ccc(Cl)cc1`, the cytotoxicity at 10 µM was -5.14%. Work on `CCc1nnc2n1CCN(C(=O)C1CCC(n3cccc3)CC1)C2` (stereo not given) yielded a cytotoxicity at 10 µM of -1.5%. Compound `CCc1ccc(S(=O)(=O)Nc2cc(OC)c(OC)cc2C(=O)O)s1` has a cytotoxicity at 10 µM of -7.22%. Compound `CC(c1ccc(F)c(F)c1)N1CCN(Cc2nccn2C)CC1` (stereo not given) has a cytotoxicity at 10 µM of -2.76%. Work on `Cc1ccc2nc(CN(C)Cc3n[nH]c4c3CCCCC4)[nH]c2c1C` yielded a cytotoxicity at 10 µM of 17.1%. In the case of `CN(C(=O)Cn1nc(-c2ccc(F)cc2)ccc1=O)C1CCS(=O)(=O)C1` (stereo not given), the cytotoxicity at 10 µM is reported as -3.57%. Work on `CC1=C(C(=O)NCCc2n[nH]c3c2CCCC3)C(C)NC(=O)N1` (stereo not given) yielded a cytotoxicity at 10 µM of -3.51%. Compound `Cc1noc(-c2cnc(NC3CC3)nc2-c2ccco2)c1C` has a cytotoxicity at 10 µM of 6.38%. For `CCC(C)(C)C(=O)N1C[C@@H]2C[C@@H](c3nnc(C)[nH]3)O[C@@H]2C1`, the cytotoxicity at 10 µM was 4.79%. `CS(=O)(=O)CCNC(=O)N(Cc1ccoc1)C1CCCCC1` gave a cytotoxicity at 10 µM of 5.72%. For `C=C(C)COc1ccccc1NC(=O)NC1CCOCC1`, the cytotoxicity at 10 µM was 4.67%. Work on `Cc1cccn2c(CC(=O)N3CCC(CCn4cccn4)CC3)cnc12` yielded a cytotoxicity at 10 µM of -53.1%. `COCCn1cc(C(=O)N2CCCC2c2cccc(C)c2)ccc1=O` (stereo not given) gave a cytotoxicity at 10 µM of 5.59%. In the case of `CSCc1nc(CCNC(=O)c2cnn(C(C)C)c2)cs1`, the cytotoxicity at 10 µM is reported as -7.91%. For `c1ccc(CCNc2cccc(C3CCCNC3)n2)cc1` (stereo not given), the cytotoxicity at 10 µM was -3.18%. `Cc1cc(=O)n(CC(=O)NC(C)C)c(Nc2ccc(F)c(C)c2)n1` gave a cytotoxicity at 10 µM of 7.97%. In the case of `Cc1cc(C)nc(Nc2nccnc2C2CCCN(CCO)C2)n1` (stereo not given), the cytotoxicity at 10 µM is reported as -0.0399%. For `OC[C@@H]1CCCN1c1nccc(-c2c[nH]nc2-c2ccncc2)n1`, the cytotoxicity at 10 µM was -4.28%. `CNc1cc2c(nn1)CCN(C(=O)c1ccccc1-n1cccn1)C2` gave a cytotoxicity at 10 µM of 1.91%. For `CCN1CCC(CNCc2cc(OC)ccc2OC)C1` (stereo not given), the cytotoxicity at 10 µM was -2%. Compound `Cc1nc(CCN)cc(N2CCCN(C(=O)c3ccco3)CC2)n1` has a cytotoxicity at 10 µM of 1.24%. `COc1cccc(C(=O)N2CC[C@@H]3[C@H](CC2)N(C)CCS3(=O)=O)c1` showed a cytotoxicity at 10 µM of -129%. In the case of `CC(C)N(C)S(=O)(=O)N(C)Cc1ccc2c(c1)OCCO2`, the cytotoxicity at 10 µM is reported as -2.84%. For `Cn1cc([C@@H]2CN(S(=O)(=O)c3ccccc3F)C[C@H]2N)c2ccncc21`, the cytotoxicity at 10 µM was 6.13%.
